This note sets out measurements from PubChem BioAssay.

Activity calls are given as the source filed them.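 Rule for the calls, unless noted: active = compounds giving at least 50% inhibition in the cell-based MKP-3 phosphatase rescue imaging test; inactive = the rest.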

A short description of assay [1]: inhibitors of TNFa-induced NFkB p65 translocation, primary screen, imaging, HUVEC, MLSMR starter and 10KST1 sets (AID 438;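 active = inhibition above 20% together with a positive visual image hit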;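 note: compound added about 3h40 before a 20 min TNFalpha stimulation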;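 for inhibition: signal is the nuclear over cytoplasmic p65 intensity ratio per well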). Conditions: HUVEC TNFa-induced p65 nuclear translocation; cell count: measured here: nuclei count (cytotoxicity indicator), at 2.08 µM; inhibition: at 2 µM, stronger effect = higher value, 0% TNFa-plus-vehicle, 100% no-TNFa wells.
The nature of assay [2]: inhibitors of E-selectin induction by TNFa, primary screen, imaging, HUVEC, immunofluorescence, MLSMR starter and 10KST1 sets (AID 487;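 active = visually confirmed hit in the image check and inhibition above 20%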;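 for inhibition: signal is fraction of cell area covered by stained E-selectin grains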;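 for nuclei count: 100% = median nuclei count of all wells on the same plate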). Conditions: HUVEC TNFalpha-induced E-selectin immunofluorescence imaging, at 2 µM; inhibition: stronger effect = higher value; nuclei count: measured here: cell number, toxicity.
A short description of assay [3]: DUSP6 inhibitors restoring Erk phosphorylation by chemical complementation, primary imaging in DUSP6-transfected HeLa (AID 609).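 For inhibition: phospho-Erk level distribution per well compared with pooled transfected vehicle control wells.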 The settings on record: HeLa MKP-3 transfected, phospho-Erk imaging KS statistic, at 10 µM, cells stimulated with TPA for 15 min.
The target in assay [4] is Dual specificity protein phosphatase 6 (Homo sapiens) (UniProt Q16828). The description is as above. The settings on record: HeLa MKP-3 transfected, phospho-Erk imaging KS statistic; at 10 µM; stronger effect = higher value; cells stimulated with TPA for 15 min.
Chain of Dual specificity protein phosphatase 6 (Homo sapiens) (Q16828 whole entry, looked up): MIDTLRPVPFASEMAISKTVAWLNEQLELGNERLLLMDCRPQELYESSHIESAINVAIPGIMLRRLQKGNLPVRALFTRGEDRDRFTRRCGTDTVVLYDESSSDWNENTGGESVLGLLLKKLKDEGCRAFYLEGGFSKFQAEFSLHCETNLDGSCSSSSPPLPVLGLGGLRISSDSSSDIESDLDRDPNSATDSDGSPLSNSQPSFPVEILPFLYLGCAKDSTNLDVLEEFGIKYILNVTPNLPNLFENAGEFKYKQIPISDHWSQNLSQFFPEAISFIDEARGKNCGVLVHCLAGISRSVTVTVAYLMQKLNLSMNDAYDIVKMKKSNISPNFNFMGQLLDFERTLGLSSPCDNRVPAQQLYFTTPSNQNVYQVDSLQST
Assay [5] deals with Voltage-gated potassium channel subunit beta-2 (Rattus norvegicus) (UniProt P62483). Kind of assay: KvBeta enzyme negative modulators, primary screen, biochemical, NADPH fluorescence (AID 622;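 active = fluorescence slope higher than the sample average by over 3 SD, cut at about -0.22 in these data, passing the limit was not always enough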;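 note: slope of raw intensity against log time taken from 70 to 1610 s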). Conditions: recombinant KvBeta, 4-cyanobenzaldehyde reduction, at 10 µM, stronger effect = higher value.
Chain of Voltage-gated potassium channel subunit beta-2 (Rattus norvegicus) (P62483 whole entry, looked up): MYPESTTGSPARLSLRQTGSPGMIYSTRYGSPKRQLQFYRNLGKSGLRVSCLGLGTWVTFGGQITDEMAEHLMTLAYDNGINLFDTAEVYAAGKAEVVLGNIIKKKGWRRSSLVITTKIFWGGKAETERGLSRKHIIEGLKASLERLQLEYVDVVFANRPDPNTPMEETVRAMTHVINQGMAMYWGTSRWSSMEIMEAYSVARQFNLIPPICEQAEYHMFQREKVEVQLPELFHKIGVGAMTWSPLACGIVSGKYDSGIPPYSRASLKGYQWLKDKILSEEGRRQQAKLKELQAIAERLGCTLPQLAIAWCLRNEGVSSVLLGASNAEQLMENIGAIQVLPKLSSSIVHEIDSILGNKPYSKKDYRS
Assay [6] shares this target. In words: KvBeta positive modulators, primary screen, biochemical, NADPH fluorescence (AID 623;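 active = NADPH fluorescence slope more negative than the mean of all samples by about 3 SD, 99.7% confidence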;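 note: fluorescence intensity change per second fitted from 20 to 320 s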). Conditions: Recombinant KvBeta, NADPH fluorescence decrease slope, 10 min; at 10 µM; stronger effect = lower value.
Assay [7] concerns the target Muscarinic acetylcholine receptor M4 (Homo sapiens) (UniProt P08173). Kind of assay: compounds altering M4/GIRK thallium flux, either direction, primary screen, M4 allosteric agonist project, cell-based, HEK293 M4/GIRK, BTC-AM (AID 625;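 active = fluorescence slope after compound addition differing from the mean of all tested samples at 99.7% confidence, mostly higher but some lower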;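 note: thallium influx through GIRK channels coupled to M4 in HEK293 cells with BTC-AM dye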). Conditions: at 10 µM, actives lie on both sides. Summed up:
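Material: M4/GIRK1/GIRK2 stable HEK293 cell line. Medium: pH 7.3 thallium assay buffer. Dosing: single compound concentration, 10 µM final. Schedule: 1 h dye loading, 2 min kinetic read. Measured by: kinetic fluorescence with BTC-AM dye. Read-out: post-addition slope, 15–24 s, of baseline-normalized fluorescence. Benchmarks: carbachol and DMSO controls.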

A short description of assay [8]: inhibitors of larval lipid processing in zebrafish, primary screen, whole organism, PED6 fluorescence, gall bladder and intestine (AID 686;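 active = a full or partial loss of lipid-probe fluorescence in the fish gall bladder, intestine or both, judged by eye; inactive = no fluorescence loss, or compound toxic to the fish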;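 note: larvae 5 to 7 days old with five fish per well; signal comes from phospholipase A2 cleavage of quenched PED6 carried via bile; overnight exposure to compound and PED6 before scoring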). Conditions: Zebrafish larvae PED6 lipid processing, fluorescence scoring; screened at 20 µM (by protocol). The procedure, abridged:
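System: live zebrafish larvae aged 5-7 days, whole organism; measure: graded gall bladder and intestinal fluorescence inhibition per well; incubation: overnight exposure; reagent: ingested quenched lipid PED6 at 100 nM; signal: By-eye fluorescence microscopy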

A short description of assay [9]: inhibitors of Chlamydomonas gravitaxis, primary screen, whole organism, Chlamydomonas reinhardtii, WT vs cilia-less mutant, absorbance, 96-well (AID 463189;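 active = inhibition at or above 50% relative to wild type and mutant plate controls; inactive = inhibition below 50%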;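 note: 0% = wild type cc124 cells in DMSO and 100% = ciliumless bld1 mutant cells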). Conditions: OD600 absorbance, 2 days, at 10 µM, stronger effect = higher value.
The mark [10] stands for this setting: measured here: cell density z-score.
Setting [11] is: measured here: nuclear c-Myc green intensity z-score.
[12] abbreviates: measured here: nuclear pErk red intensity z-score, stronger effect = higher value.

Chain of Muscarinic acetylcholine receptor M4 (Homo sapiens) (P08173 whole entry, looked up): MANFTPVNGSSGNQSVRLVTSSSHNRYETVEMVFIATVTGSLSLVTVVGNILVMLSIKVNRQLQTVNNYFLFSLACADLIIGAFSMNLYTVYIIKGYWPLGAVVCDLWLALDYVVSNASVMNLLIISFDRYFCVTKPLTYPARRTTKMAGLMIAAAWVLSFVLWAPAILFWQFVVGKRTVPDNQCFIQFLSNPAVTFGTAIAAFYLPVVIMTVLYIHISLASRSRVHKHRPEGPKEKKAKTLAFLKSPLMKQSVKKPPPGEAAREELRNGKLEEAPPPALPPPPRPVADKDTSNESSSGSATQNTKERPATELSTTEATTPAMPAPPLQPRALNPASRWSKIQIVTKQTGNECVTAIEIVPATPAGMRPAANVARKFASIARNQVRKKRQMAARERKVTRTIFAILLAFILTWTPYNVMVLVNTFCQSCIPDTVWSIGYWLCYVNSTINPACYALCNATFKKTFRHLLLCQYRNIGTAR

In general, inhibition refers to the relative decrease from the control value, in per cent. In the case of `Cc1cc(C(=O)O)c(CSc2ncn[nH]2)o1`, the cell count in [1] stood at 652. In addition, the inhibition in assay [1] was -7.4% (inactive); in assay [2], -48.6% (inactive); in [4], -5.81% (inactive); in assay [9], -11% (inactive). The compound further showed a nuclei count in assay [2] of 174%. In addition, the z-score in assay [3] (setting [10]) is -1.18; in [3] (setting [11]) it was 1.91; in assay [3] (setting [12]) it was 1.7. For the same compound, the figures for the fluorescence slope in [5] and in assay [7] were -0.455 (inactive) and 0.0045 (inactive), respectively. The NADPH fluorescence slope in assay [6] is -0.000158 (inactive). For the same compound, the result in [8] was inactive.
Consider `O=C(NCc1ccccc1)C1C(=O)N(Cc2ccccc2)C(=O)C1C1(O)CCCC1` (stereo unspecified), for which the cell count in assay [1] was 653. In addition, the inhibition in [1] is -2.4% (inactive); in assay [2], -17.9% (inactive); in [4], -13.3% (inactive); in assay [9], -5.5% (inactive). This compound also had a nuclei count in assay [2] of 108%. Also, the z-score in assay [3] (setting [10]) is -0.94; in assay [3] (setting [11]) it was 0.675; in assay [3] (setting [12]) it was 0.754. Also, the fluorescence slope was -0.508 (inactive) in [5] and 0.00572 (inactive) in assay [7]. Besides, in [6], the NADPH fluorescence slope is -2.1e-05 (inactive). For the same compound, the outcome in assay [8] was inactive.
On to `O=C(COc1ccc(Cl)cc1)Nc1ccccc1CO`, for which the cell count in assay [1] worked out at 590. The inhibition in assay [1] is -0.5% (inactive); in assay [2], -9.8% (inactive); in assay [4], 5.42% (inactive); in [9] it was -8.26% (inactive). Further, the nuclei count in assay [2] was 120%. For the same compound, the z-score in assay [3] (setting [10]) was 1.01; in assay [3] (setting [11]), 0.534; in [3] (setting [12]) it was -0.247. For the same compound, the results for the fluorescence slope in [5] and in assay [7] were -0.435 (inactive) and 0.00526 (inactive), respectively. The NADPH fluorescence slope in assay [6] was -0.000143 (inactive). Besides, the compound was classed as inactive in [8].
`O=C(OCCN1CCOCC1)c1ccc2c(c1)OCCO2`: the cell count in [1] was determined as 644. Also, the inhibition was -12.8% (inactive) in [1], 1.7% (inactive) in [2], -9.53% (inactive) in assay [4] and -3.31% (inactive) in [9]. Besides, in assay [2], the nuclei count amounted to 180%. The z-score in assay [3] (setting [10]) was 0.036; in [3] (setting [11]), 0.0112; in assay [3] (setting [12]) it was 0.434. Moreover, the results for the fluorescence slope in [5] and in [7] were -0.473 (inactive) and 0.00543 (inactive), respectively. The NADPH fluorescence slope in assay [6] is -6.5e-05 (inactive). For the same compound, in [8], the call was inactive.
Take `Cc1nn(CC(N)=O)c(=O)c2ccccc12`: the cell count in [1] stood at 579. For the same compound, the inhibition was -2.9% (inactive) in [1], -62.8% (inactive) in assay [2], 10.9% (inactive) in [4] and -4.61% (inactive) in assay [9]. The compound also yielded a nuclei count in assay [2] of 142%. Moreover, the z-score in assay [3] (setting [10]) is 2.22; in assay [3] (setting [11]), -0.838; in assay [3] (setting [12]) it was 0.00121. Further, the fluorescence slope was -0.485 (inactive) in assay [5] and 0.00427 (inactive) in [7]. For the same compound, the NADPH fluorescence slope in assay [6] is -0.00011 (inactive). Further, the compound was classed as inactive in assay [8].
In the case of `Cc1ccc(C2CC(c3cccs3)n3nc(N)nc3N2)cc1` (stereo unspecified), in [1], the cell count stood at 390. Besides, the inhibition in assay [1] is -2% (inactive); in assay [2] it was -110% (inactive); in assay [4], 3.56% (inactive); in [9], 31.5% (inactive). The same compound registered a nuclei count in assay [2] of 149%. Also, the z-score in assay [3] (setting [10]) was -0.677; in assay [3] (setting [11]), 0.494; in [3] (setting [12]) it was -0.466. Further, the fluorescence slope was -0.429 (inactive) in assay [5] and 0.00581 (inactive) in assay [7]. Besides, in assay [6], the NADPH fluorescence slope was -0.000111 (inactive). Besides, the result in assay [8] was inactive.
As for `CCOC(=O)CNC(=O)CCCCCC(=O)NCC(=O)OCC`, the cell count in assay [1] turned out to be 367. The inhibition in assay [1] is -1.3% (inactive); in assay [2], -27.8% (inactive); in assay [4] it was 11.4% (inactive); in [9], 21.4% (inactive). The nuclei count in assay [2] is 132%. Also, the results for the z-score in [3] (setting [10]), in [3] (setting [11]) and in [3] (setting [12]) were -0.497, 0.819 and 0.154, respectively. Moreover, the fluorescence slope is -0.431 (inactive) in assay [5] and 0.00362 (inactive) in assay [7]. Further, the NADPH fluorescence slope in [6] was -9.3e-05 (inactive). Also, in assay [8], the result was inactive.
